Our source for the IC50 values is ChEMBL document CHEMBL2390912, “Aromatic glycosyl disulfide derivatives: evaluation of their inhibitory activities against Trypanosoma cruzi” (Bioorg Med Chem Lett, 2013).

The IC50 is the concentration that inhibits the measured activity by half. Higher therefore signals weaker potency.

Test [1] deals with Trypanosoma cruzi. The experiment in a line: Trypanocidal activity against Trypanosoma cruzi Y trypomastigotes infected in human HeLa cells at 37 degC after 18 hrs by resazurin assay. The format is functional, organism-based. Summed up: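 Tissue culture-derived trypomastigotes treated for 18 h at 37 °C. Read-out by fluorescence.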
For orientation: The colour change of resazurin is a common sign of viable cells or microbes.

Test [2] has as its system Trypanosoma cruzi. The experiment in a line: Trypanocidal activity against Trypanosoma cruzi Y trypomastigotes infected in human HeLa cells at 4 degC after 18 hrs by hemocytometric analysis. The format is functional, organism-based.

SMILES strings stand for the structures.

Regarding `O=C(Cn1ccnc1[N+](=O)[O-])NCc1ccccc1` [BENZNIDAZOLE], the IC50 in the test with Trypanosoma cruzi [1] is 25.6 µM; in the test with Trypanosoma cruzi [2], ≥ 500 µM.
